Laboratory results reported in article PMC8596596 (Journal of Clinical Pharmacology, 2021).
Values joined by “and” are separate entries in the source; they are usually repeats but may differ in a detail not shown here. Equal entries are not always repeated. Where two headings read alike, the source gives them in different places. Each block holds one compound with its values, some of them ahead of it.

Assays:
[1] = tested on: healthy elderly subjects; test: Visual analog scales; assay type: in vivo, human; settings: both doses (2 and 4 mg)
Summary of the method: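 Bond and Lader visual analog scales rated alertness, mood and calmness, and nausea was rated on a 100-mm line. Oral 2 mg, 4 mg or placebo in a crossover design in healthy elderly subjects. Ratings were made repeatedly predose and up to 22 h postdose. Analysed by mixed-model ANCOVA with baseline covariate against placebo.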

[2] = tested on: healthy elderly subjects; test: N-back task; assay type: in vivo, human; settings: vs placebo
[3] = molecular target: M3 mAChR; settings: read-out: equilibrium dissociation constant [Kd] for M3; cited from earlier work
[4] = Plasma pharmacokinetics, noncompartmental analysis; assay type: in vivo; settings: human, po
Summary of the method: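 K2-EDTA plasma underwent liquid-liquid extraction and LC-MS/MS: phenyl column, isocratic 0.025% NH4OH in 67% acetonitrile, positive MRM at m/z 312→143, deuterated internal standard. QC levels were 0.300, 1.50 and 8.00 ng/mL. Parameters were obtained by noncompartmental analysis.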

[5] = molecular target: M2 mAChR; settings: read-out: equilibrium dissociation constant [Kd] for M2; cited from earlier work
[6] = Population PK model; assay type: in vivo, human; settings: oral
Summary of the method: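 Nonlinear mixed-effects modelling of plasma concentrations after oral 2 and 4 mg in healthy elderly subjects. 1-, 2- and 3-compartment models were explored, with or without absorption lag time and transit compartments. Between-subject and between-occasion variability were added bottom-up (P < .01). Age, sex, weight and BMI were tested as covariates (forward P < .01, backward P < .001). The final model had 2 compartments with linear elimination.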

[7] = tested on: healthy elderly subjects; test: Finger tapping test; assay type: in vivo, human; settings: both doses (2 and 4 mg)
Summary of the method: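 Finger tapping with the index finger of the dominant hand on a computer space bar, as fast as possible. Each session had 5 trials of 10 s, and mean tapping rate and SD were analysed. Oral 2 mg, 4 mg or placebo in a crossover design; tests predose and at 1, 2.5, 4, 7 and 22 h. Mixed-model ANCOVA with baseline covariate.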

[8] = molecular target: M4 mAChR; settings: read-out: equilibrium dissociation constant [Kd] for M4; cited from earlier work
[9] = tested on: healthy elderly subjects; test: Pupillometry; assay type: in vivo, human
Summary of the method: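 Pupil images were taken with a digital camera and single flash. Pupil and iris diameters were measured horizontally in pixels, and the pupil/[…] diameter ratio was calculated for each eye. Oral 2 mg, 4 mg or placebo in a crossover design in healthy elderly subjects. Measured twice predose and at 1, 2.5, 4, 7 and 22 h. Mixed-model ANCOVA with baseline covariate against placebo.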

[10] = tested on: healthy elderly subjects; test: Saccadic and smooth pursuit eye movements; assay type: in vivo, human
Summary of the method: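 Subjects followed a horizontally moving target on a screen 58 cm away. The target moved continuously for smooth pursuit and jumped side to side for saccades, and movements were recorded by computer. Oral 2 mg, 4 mg or placebo in a crossover design in healthy elderly subjects; tests predose and at 1, 2.5, 4, 7 and 22 h. Mixed-model ANCOVA with baseline covariate.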

[11] = tested on: healthy elderly subjects; test: Safety and tolerability; assay type: in vivo, human; settings: 2 and 4 mg oral
Summary of the method: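 Safety was monitored through treatment-emergent adverse events, laboratory tests, vital signs and ECG during each period. Randomization gave the 4-mg dose only after the 2-mg study day had been completed. A snack was given within 30 minutes before dosing, and caffeine and nicotine were not allowed. Oral single doses with a 1-week washout.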

[12] = tested on: healthy elderly subjects; test: Population PK-PD model; assay type: in vivo, human
[13] = tested on: healthy elderly subjects; test: Body sway; assay type: in vivo, human; settings: 22 hours postdose
Summary of the method: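 Crossover in healthy elderly subjects given oral 2 mg, 4 mg or placebo. Postural stability was measured with a body sway meter recording movement in a single plane over 2 minutes, with movements integrated. Measured twice predose and at 1, 2.5, 4, 7 and 22 h postdose. Analysis used mixed-model ANCOVA with time and treatment factors and the average baseline as covariate.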

[14] = tested on: healthy elderly subjects; test: Visual-verbal learning test; assay type: in vivo, human; settings: 4 mg oral, vs placebo
Summary of the method: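 A 30-word list was presented. Immediate recall rounds assessed acquisition at 1.5 h postdose, followed by delayed recall and recognition. Subjects received oral 4 mg, 2 mg or placebo in a crossover design; single-occasion test. Analysed by mixed-model ANOVA with treatment and period as fixed factors and subject as random factor, comparing least-squares means with placebo.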

[15] = tested on: healthy elderly subjects; test: Adaptive tracking test; assay type: in vivo, human; settings: for decrease in mean adaptive tracking test performance: vs placebo
Summary of the method: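 Randomized, double-blind, placebo-controlled 3-way crossover in 12 subjects aged 65–80 years (MMSE ≥28). Single oral doses of 2 or 4 mg test compound or placebo, 1-week washout. Joystick pursuit task: the subject keeps a dot inside a randomly moving circle, whose speed rises with success and falls with failure. Tested twice predose and at 1, 2.5, 4, 7 and 22 h. Mixed-model ANCOVA with baseline covariate; least-squares means versus placebo.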

[16] = molecular target: M1 mAChR; settings: read-out: equilibrium dissociation constant [Kd] for M1; cited from earlier work
[17] = cited from earlier work
[18] = tested on: healthy elderly subjects; test: Mismatch negativity auditory event-related potential; assay type: in vivo, human; settings: vs placebo
Summary of the method: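 Passive auditory oddball while subjects watched a silent movie. 750 tones were given (600 frequent, 150 deviant), each 150 ms at 75 dB, at a fixed 2 Hz rate. Event-related potential recorded by EEG. Healthy elderly subjects received oral 2 or 4 mg or placebo in a crossover design with repeated postdose sessions. Compared with placebo by mixed-model analysis.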

[19] = molecular target: M5 mAChR; settings: read-out: equilibrium dissociation constant [Kd] for M5; cited from earlier work
[20] = tested on: healthy subjects; settings: cited from earlier work
[21] = tested on: healthy subjects; settings: cited from earlier work; remark: listed apart in the source

VAS nausea scores, change [1]: No significant changes
AUC(0-t) ([4]; 2 mg): 18.4 ng·h/mL
Cmax ([4]; 2 mg): 3.51 ng/mL
AUC(0-t) ([4]; 4 mg): 39.5 ng·h/mL
Cmax ([4]; 4 mg): 7.45 ng/mL
Tmax ([4]; 4 mg): 2 h
half-life ([6]; human, plasma): 29.5 h
Absorption rate constant ([6]; population PK estimate): 2.73 (BOV = 97.7%) /hour
Clearance ([6]; population PK estimate): 78.06 (IIV = 172%, BOV = 12%) L/h/F
Lag time ([6]; population PK estimate): 0.54 (BOV = 75%) hours
Volume of distribution—central ([6]; population PK estimate): 491.40 (IIV = 79.5%) L/F
Structure (SMILES): OC(CCN1CCCCC1)(c1ccccc1)C1CC2C=CC1C2 (centres unmarked) [biperiden]
VAS Bond and Lader subscales of mood, alertness, and calmness, change [1]: No significant changes
n-back reaction time and accuracy, change ([2]; 2 mg oral): No significant change
n-back 0-back condition reaction time, mean difference ([2]; 4 mg oral): 37.2 milliseconds
n-back 1-back condition reaction time, mean difference ([2]; 4 mg oral): 49.9 milliseconds
n-back 2-back condition accuracy, decrease ([2]; 4 mg oral): 0.06
n-back task reaction time increase ([2]; 4 mg oral): ≤ 50 millisecond
Kd [3]: 3.9 ± 0.1 nM
Kd [5]: 6.3 ± 0.5 nM
tapping-test performance, change [7]: No significant changes
Kd [8]: 2.4 ± 0.03 nM
pupil/iris ratio left eye, mean difference ([9]; 4 mg oral, vs placebo): 0.065
pupil/iris ratio right eye, mean difference ([9]; 4 mg oral, vs placebo): 0.07341
pupil/iris ratio in both eyes, recovery ([9]; 22 hours postdose): not normalized 22 hours postdose
smooth pursuit, effect ([10]; 2 mg oral, vs placebo): No significant effect
smooth pursuit decrease ([10]; 4 mg oral, vs placebo): 3.55 percentage point
saccadic inaccuracy, peak velocity, or reaction time, effect ([10]; both doses (2 and 4 mg) vs placebo): No significant effects
tolerability [11]: well tolerated
tolerability ([11]; listed as Biperiden): very well tolerated
adaptive tracking, linear concentration-effect slope [12]: −0.98 percentage point/ng/mL
n-back 0-back accuracy measure, drug effect [12]: No significant effect
n-back 0-back reaction time, Emax [12]: 288.5 milliseconds
n-back 0-back reaction time, Hill coefficient [12]: 2.25
n-back 1-back accuracy measure, linear drug effect slope [12]: -0.011 ng⁻¹ mL⁻¹
n-back 1-back reaction time, linear drug effect slope [12]: 16.18 ms/ng/mL
n-back 2-back reaction time, linear drug effect slope [12]: 11.08 ms/ng/mL
body sway, recovery [13]: not normalized 22 hours postdose
VVLT second immediate recall round, fewer words recalled [14]: 2.5 words
VVLT third immediate recall round, fewer words recalled [14]: 2.9 words
decrease in mean adaptive tracking test performance ([15]; 2 mg oral): 1.36 percentage point
adaptive tracking, change compared with placebo ([15]; 4 mg oral): −2.1 percentage point
decrease in mean adaptive tracking test performance ([15]; 4 mg oral): 2.10 percentage point and 2.1 percentage point
Kd [16]: 0.48 ± 0.02 nM
bioavailability ([17]; assumed, oral ref 18): approximately 33%
Tmax ([17]; postdose, as stated for previous studies): approximately 1 hour
MMN latency at Fz, increase ([18]; 2 mg oral): 12.1 milliseconds
MMN latency at Fz, increase ([18]; 4 mg oral): 13.9 milliseconds
Kd [19]: 6.3 ± 0.1 nM

Structure (SMILES): NC(=O)C(c1ccccc1)(c1ccccc1)[C@@H]1CCN(CCc2ccc3c(c2)CCO3)C1 [darifenacin]
effect on body sway [20]: increase body sway

Structure (SMILES): CN1[C@@H]2C[C@@H](OC(=O)[C@H](CO)c3ccccc3)C[C@H]1[C@@H]1O[C@@H]12 [scopolamine]
peak saccadic velocity, effect [21]: concentration‐related decrease
